Measurements published in paper PMC5242172 (Pharmacology Research & Perspectives, 2016).
Like-named read-outs stand apart in the source and are kept apart here.

Key:
[1] = molecular target: bovine heart mitochondrial complex I (Bos taurus, UniProt P03887+P17694+P42026); test: Complex I activity; type: biochemical
[2] = tested on: NCI-H23 cells; test: Cellular ATP measurement; type: cell-based, human; settings: NCI-H23, 6 h of treatment
Method in brief: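 NCI-H23 cells in RPMI 1640 with 5% FBS were plated at 1–2 × 10^5 cells/mL and incubated overnight at 37°C, 5% CO2. Test compound diluted in medium was added for 6 h, with final DMSO below 1%. Lysis buffer and substrate were added, and luciferase-based luminescence was read. ATP was expressed as % of solvent-treated wells; mean ± SEM, n = 3.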

[3] = tested on: NCI-H23 cells; test: Cellular oxygen consumption rate; type: cell-based, human; settings: NCI-H23, 1 h after drug
[4] = tested on: xenograft tumors; settings: ref Kojima et al. 2014; cited from earlier work
[5] = tested on: panel of 39 human cancer cell lines (JFCR39); test: Growth inhibition profile, summary over the JFCR39 panel; type: cell-based
[6] = tested on: NCI-H23 cells; test: Viable cell number; type: cell-based, human; settings: NCI-H23, 6 h of treatment
Method in brief: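 NCI-H23 cells were grown in RPMI 1640 with 5% FBS at 37°C, 5% CO2, and exposed to test compound (DMSO stocks 10 or 100 mmol/L) for 6 h. Viable cells were counted by trypan blue exclusion on an automated cell counter and expressed as % of nontreated control; mean ± SEM, n = 3.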

[7] = tested on: mitochondrial DNA-deficient (ρ0) NCI-H23 cells; test: Growth of ρ0 versus ρ+ cells, sulforhodamine B assay; type: cell-based, human; settings: NCI-H23 ρ0 vs ρ+, 48 h
[8] = tested on: mitochondrial complexes (complex II–V); test: Activities of OxPhos complexes II-V; type: biochemical; settings: II + III, IV, V (Fig. S2)

Sequence of bovine heart mitochondrial complex I (P03887 whole entry): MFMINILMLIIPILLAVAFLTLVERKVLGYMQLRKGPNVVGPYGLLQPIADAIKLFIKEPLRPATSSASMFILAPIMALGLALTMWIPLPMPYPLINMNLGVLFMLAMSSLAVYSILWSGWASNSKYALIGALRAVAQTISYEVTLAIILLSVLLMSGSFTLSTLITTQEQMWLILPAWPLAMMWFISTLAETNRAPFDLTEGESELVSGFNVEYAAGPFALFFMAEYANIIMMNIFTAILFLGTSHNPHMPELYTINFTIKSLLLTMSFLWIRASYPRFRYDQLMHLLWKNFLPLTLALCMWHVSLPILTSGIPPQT
Sequence of bovine heart mitochondrial complex I (P42026 38-216): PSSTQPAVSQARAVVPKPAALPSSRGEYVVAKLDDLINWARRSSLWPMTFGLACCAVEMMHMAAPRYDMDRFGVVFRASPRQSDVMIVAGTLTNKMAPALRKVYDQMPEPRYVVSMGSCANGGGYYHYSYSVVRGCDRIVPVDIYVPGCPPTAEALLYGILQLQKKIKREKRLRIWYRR
Sequence of bovine heart mitochondrial complex I (P17694 34-463): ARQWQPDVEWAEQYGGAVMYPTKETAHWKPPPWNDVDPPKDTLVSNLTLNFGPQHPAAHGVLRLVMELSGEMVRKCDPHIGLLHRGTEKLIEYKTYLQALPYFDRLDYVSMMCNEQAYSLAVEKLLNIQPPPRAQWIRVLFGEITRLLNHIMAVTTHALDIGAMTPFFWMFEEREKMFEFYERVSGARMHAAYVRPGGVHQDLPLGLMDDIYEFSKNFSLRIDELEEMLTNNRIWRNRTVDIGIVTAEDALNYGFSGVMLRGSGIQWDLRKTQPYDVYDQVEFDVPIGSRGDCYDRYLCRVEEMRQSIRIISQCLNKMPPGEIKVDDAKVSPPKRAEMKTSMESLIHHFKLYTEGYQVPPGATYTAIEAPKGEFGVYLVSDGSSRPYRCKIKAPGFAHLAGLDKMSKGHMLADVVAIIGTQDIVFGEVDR

For COc1cc2c(cc1OC)[C@@H]1C(=O)c3ccc4c(c3O[C@@H]1CO2)C=CC(C)(C)O4 [Deguelin, reference compound], the IC50 [1] was 40 nM.

For CN(C)c1cccc2c(S(=O)(=O)NCCCCCCCCC[C@@H](O)[C@H]3CC[C@H]([C@H](O)CCCCCCCCCCNC(=O)c4ccsc4)O3)cccc12 [JCI-13291, N‐[(R)‐11‐((2R,5R)‐5‐{(R)‐10‐[5‐(Dimethylamino)naphthalene‐1‐sulfonamido]‐1‐hydroxydecyl}tetrahydrofuran‐2‐yl)‐11‐hydroxyundecyl]thiophene‐3‐carboxamide], the “effect on intracellular ATP content” value [2] was “depleted intracellular ATP content” and the “effect on cellular oxygen consumption rate” value [3] was “inhibited the aerobic aspiration of NCI‐H23 cells”.

For CCCCCCCCCCCC[C@@H](O)[C@H]1CC[C@H]([C@H](O)CCCCCCCCCCNC(=O)c2ccsc2)O1 [JCI-20679, N‐((R)‐11‐Hydroxy‐11‐{(2R,5R)‐5‐[(R)‐1‐hydroxytridecyl]tetrahydrofuran‐2‐yl}undecyl)thiophene‐3‐carboxamide], the IC50 [1] was 170 nM, the “complex I inhibition, activity relative to rotenone” value ([1]; ratio of IC50 values) was “seven times less activity than rotenone” and the “complex I inhibition, times greater activity than phenformin” value ([1]; ratio of IC50 values) was 6000 times. The “complex I inhibition, times greater activity than solamin” value ([1]; ratio of IC50 values) was 30 times, the “effect on intracellular ATP content” value [2] was “ATP depletion by JCI‐20679 in a dose‐dependent manner” and the “antitumor activity in mouse xenograft models” value [4] was “more potent antitumor activity than solamin”. The “side effects in mouse xenograft models” value [4] was “no severe side effects”, the GI50 ([5]; 48 h, read-out: MG-MID, the mean of log GI50 values for 39 cell lines (converted)) was 2750 nM and the GI50 ([5]; read-out: mean GI50 within the JFCR39 panel) was 2750 nM. For the same molecule, the viable cell number [6] was “hardly changed”, the “sensitivity of ρ0 cells compared with ρ+ cells” value [7] was “more resistant” and the “inhibition of mitochondrial complexes II–V” value [8] was “None of the other mitochondrial complexes (complex II–V) were inhibited”. The “effect on cellular oxygen consumption rate” value [3] was “inhibited the oxygen consumption of NCI‐H23 cells in a dose‐dependent manner”.

With C=C(C)[C@H]1Cc2c(ccc3c2O[C@@H]2COc4cc(OC)c(OC)cc4[C@@H]2C3=O)O1 [Rotenone, reference compound] the “effect on cellular oxygen consumption rate” value [3] was “inhibited the oxygen consumption of NCI‐H23 cells in a dose‐dependent manner”.
